Results collected from several papers.
Matrix: plasma

Cc1ncc2n1-c1ccc(Cl)cc1C(c1ccccc1F)=NC2  AUC (male human; oral, 7.5 mg): 117 ng·h/mL
N=C(N)NCCC[C@@H](NC(=O)[C@@H](N)Cc1ccccc1)C(=O)N[C@@H](Cc1ccccc1)C(=O)N[C@@H](CCCCN)C(N)=O  AUC(0-t) (human; subcutaneous, 25 mg, patients): 4620 ng·h/mL
OCc1ncc2n1-c1ccc(Cl)cc1C(c1ccccc1F)=NC2  AUC(0-inf) (human; oral, 2 mg): 9.63 ng·h/mL
C=C(C)[C@@H]1CC[C@]2(NCCN3CCS(=O)(=O)CC3)CC[C@]3(C)[C@H](CC[C@@H]4[C@@]5(C)CC=C(C6=CC[C@@](COc7ncccc7C#N)(C(=O)O)CC6)C(C)(C)[C@@H]5CC[C@]43C)[C@@H]12  AUC(0-inf) (human; oral, 100 mg, fasted, tablet): 28000 ng·h/mL
CN(C)CCc1c[nH]c2ccccc12  AUC(0-inf) (human; intravenous, 9 mg, healthy volunteers, infusion): 5.87 ng·h/mL
CC(C)[C@H](N)C(=O)NCCCS(=O)(=O)O  AUC(0-t) (human; oral, 256.5 mg, multiple doses, twice daily, fasted): 11200 ng·h/mL
CC(=C/C=C/C(C)=C/C(=O)O)/C=C1\CCCc2ccccc21  AUC(0-inf) (human; oral, 20 mg, single dose, fasted, healthy volunteers): 827 ng·h/mL
c1cc([C@H]2CC[C@]3(CC2)OO[C@]2(O3)C3CC4CC(C3)CC2C4)ccc1OCCN1CCOCC1  AUC(0-inf) (human; oral, 200 mg, patients): 3180 ng·h/mL
C=CCNc1c(O)cc2c(O)c1C[C@@H](C)C[C@H](OC)[C@H](O)[C@@H](C)/C=C(\C)[C@H](OC(N)=O)[C@@H](OC)/C=C\C=C(/C)C(=O)N2  AUC(0-inf) (human; intravenous, 400 mg/m², patients, infusion): 11700 ng·h/mL
COc1ccc(C[C@@H]2NC(=O)[C@H]([C@@H](C)O)NC(=O)[C@@H]3[C@@H]4CCN3C(=O)[C@@H]3Cc5cn(c6ccc(F)cc56)CCCCCCN(Cc5ccc(cc5)CCNC(=O)[C@]5(C)CCCN5C2=O)C(=O)CCC(=O)N[C@@H](C)C(=O)N[C@H](CNC(=O)CCCCC[N+](C)(C)C)C(=O)N[C@@H](Cc2cccc(c2)CNC(=O)CO4)C(=O)N3)cc1  AUC(0-t) (human; oral, 200 mg, single dose): 0.481 µM·h
